A short description of series [1]: AUC in mouse blood at 30 mg/kg, po. Format: ADME, organism-based. More on the design: dose 30 mg/kg, route oral. In a few lines:
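AUC at 30 mg/kg p.o. in mice taken from earlier work; skip.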

The nature of series [2]: Drug level in ICR mouse brain at 30 mg/kg, po administered as single dose measured after 1 hr.
Series [3] is described as follows: Drug level in ICR mouse plasma at 30 mg/kg, po administered as single dose measured after 1 hr. The series is classed as ADME, organism-based. More on the design: dose 30 mg/kg, route oral. In a few lines: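 Single oral dose of 30 mg/kg given as 0.5% CMC suspension to mice; blood and brain concentrations of non-radioactive compound measured 1 h after dosing.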

Series [4] is described as follows: Ratio of drug level in brain to plasma of ICR mouse at 30 mg/kg, po administered as single dose measured after 1 hr.
Series [5] can be described thus: Retention time of the compound by HPLC method. Format: physicochemical. In a few lines: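 Reversed-phase HPLC, 3 μm column, 0.7 mL/min, methanol/25 mM ammonium acetate pH 5.0 (80:20 v/v) mobile phase, UV detection at 260 nm.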
In series [6] the target is T1, Retinoic acid receptor RXR-alpha (Homo sapiens, UniProt P19793).
T1 sequence (P19793 whole entry): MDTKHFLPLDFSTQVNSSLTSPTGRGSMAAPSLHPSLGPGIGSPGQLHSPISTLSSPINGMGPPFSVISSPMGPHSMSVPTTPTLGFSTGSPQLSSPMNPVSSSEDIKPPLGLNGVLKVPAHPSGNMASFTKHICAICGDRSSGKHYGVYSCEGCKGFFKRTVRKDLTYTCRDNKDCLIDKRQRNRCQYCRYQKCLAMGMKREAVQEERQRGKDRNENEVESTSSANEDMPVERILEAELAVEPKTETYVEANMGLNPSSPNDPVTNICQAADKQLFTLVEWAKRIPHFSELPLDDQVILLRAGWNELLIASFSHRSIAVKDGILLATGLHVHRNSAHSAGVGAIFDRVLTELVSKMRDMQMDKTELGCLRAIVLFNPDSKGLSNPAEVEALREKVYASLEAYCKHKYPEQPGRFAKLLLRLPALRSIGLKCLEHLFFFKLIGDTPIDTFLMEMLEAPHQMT
In words: Agonist activity at RXRalpha (unknown origin) expressed in COS1 cells incubated for 18 hrs by luciferase reporter gene assay. The series is classed as cell-based, COS-1. Background: In a reporter assay the amount or activity of a reporter protein is the signal.

For series [7], the system named is Duodenum. Kind of series: Drug uptake in ICR mouse duodenum at 8 to 11 MBq, iv by PET/CT imaging method. The series is classed as ADME, organism-based. As to conditions: in vivo; call rule not given here. In a few lines:
(§1)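 Tracer dissolved in EtOH, diluted with saline to 10 MBq, given i.v. or p.o.; 30 min PET/CT scan, images reconstructed at selected times; organ ROIs defined from PET/CT data; uptake expressed as %ID (organ Bq per whole-body Bq) from mean pixel radioactivity; n = 3–5, mean ± SEM; one-way ANOVA then t-test.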

The nature of series [8]: Drug uptake in ICR mouse urinary bladder at 8 to 11 MBq, po by PET/CT imaging method. The conditions noted are these: in vivo. Format: ADME, organism-based. In a few lines: as §1
A short description of series [9]: Drug uptake in ICR mouse gall bladder at 8 to 11 MBq, po by PET/CT imaging method. The series is classed as ADME, organism-based. As to conditions: in vivo. In a few lines:
as §1

For series [10], the system named is Liver. In words: Drug uptake in ICR mouse liver at 8 to 11 MBq, iv by PET/CT imaging method. The conditions noted are these: in vivo. Format: ADME, organism-based. In a few lines:
as §1

Series [11] deals with Stomach. Kind of series: Drug uptake in ICR mouse stomach at 8 to 11 MBq, po after 30 mins by PET/CT imaging method. Format: ADME, organism-based. As to conditions: in vivo, 0.5 h. In a few lines: as §1
Series [12] has as its system Stomach. Kind of series: Drug uptake in ICR mouse stomach at 8 to 11 MBq, po by PET/CT imaging method. As to conditions: in vivo. The series is classed as ADME, organism-based. In a few lines: as §1
Series [13] can be described thus: Drug uptake in ICR mouse urinary bladder at 8 to 11 MBq, iv by PET/CT imaging method. The conditions noted are these: in vivo. The series is classed as ADME, organism-based. In a few lines:
as §1

The subject of series [14] is Kidney. In words: Drug uptake in ICR mouse kidney at 8 to 11 MBq, iv by PET/CT imaging method. Format: ADME, organism-based. The conditions noted are these: in vivo.
Series [15] relates to Heart. Kind of series: Drug uptake in ICR mouse heart at 8 to 11 MBq, iv by PET/CT imaging method. The conditions noted are these: in vivo. Format: ADME, organism-based. In a few lines: as §1
Series [16] is described as follows: Drug uptake in ICR mouse gall bladder at 8 to 11 MBq, iv by PET/CT imaging method. The series is classed as ADME, organism-based. The conditions noted are these: in vivo. In a few lines: as §1
For series [17], the system named is Liver. In words: Drug uptake in ICR mouse liver at 8 to 11 MBq, po by PET/CT imaging method. The series is classed as ADME, organism-based. As to conditions: in vivo. In a few lines: as §1
For series [18], the system named is Heart. Kind of series: Ratio of AUC (0 to 30 mins) in ICR mouse heart at 8 to 11 MBq, po to AUC (0 to 30 mins) in ICR mouse heart at 8 to 11 MBq, iv. The series is classed as ADME, organism-based. As to conditions: in vivo. In a few lines: (§2)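 Tracer in EtOH diluted with saline to 10 MBq, given i.v. or p.o.; 30 min PET scan; blood radioactivity as %ID/mL from heart %ID divided by heart volume; AUC over 0–30 min; bioavailability as dose-corrected oral AUC over i.v. AUC; n = 3–5, mean ± SEM.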

Series [19] deals with Duodenum. In words: Drug uptake in ICR mouse duodenum at 8 to 11 MBq, po by PET/CT imaging method. The series is classed as ADME, organism-based. The conditions noted are these: in vivo. In a few lines:
as §1

Series [20] relates to Kidney. In words: Drug uptake in ICR mouse kidney at 8 to 11 MBq, po by PET/CT imaging method. The series is classed as ADME, organism-based. As to conditions: in vivo.
Series [21] concerns Heart. In words: Drug uptake in ICR mouse heart at 8 to 11 MBq, iv during 0 to 30 mins by PET imaging method. Format: ADME, organism-based. The conditions noted are these: in vivo. In a few lines: as §2

Results on nine compounds are retold here after ChEMBL document CHEMBL3425461, “Positron emission tomography to elucidate pharmacokinetic differences of regioisomeric retinoid x receptor agonists” (ACS Med Chem Lett, 2015).

For `CCN(c1ccc(C(C)C)c(OCC(C)C)c1)c1ccc(C(=O)O)cn1`, in series [1], the exposure (AUC) came out at 1140 ng·h/mL. The figures for the concentration at 1 h in series [2] and in [3] were 978 ng/mL and 1320 ng/mL, respectively. In addition, in series [4], the Kp at 1 h was found to be 0.74. Besides, in series [5], the Retention_time turned out to be 12.7 min.

`CCN(c1ccc(C(C)C)c(OCC(C)CF)c1)c1ccc(C(=O)O)cn1` (stereo unspecified) yielded an EC50 in [6] of 12 nM. Besides, the Retention_time in series [5] is recorded as 7.63 min.

As for `CCN(c1ccc(OCC(C)C)c(C(C)C)c1)c1ccc(C(=O)O)cn1`, the EC50 in series [6] turned out to be 169 nM. This compound had an area under the curve (AUC) in [1] of 18800 ng·h/mL. The concentration at 1 h in series [2] came to 2570 ng/mL; in series [3] it was 6760 ng/mL. For the same compound, the Kp at 1 h in [4] was found to be 0.38. The compound also gave a Retention_time in series [5] of 11.7 min.

In the case of `CCN(c1ccc(OCC(C)CF)c(C(C)C)c1)c1ccc(C(=O)O)cn1` (stereo unspecified), the EC50 in series [6] worked out at 450 nM. Further, the Retention_time in [5] was determined as 6.7 min.

Regarding `CCN(c1ccc(C(C)C)c(OCC(C)C[18F])c1)c1ccc(C(=O)O)cn1` (stereo unspecified), the Drug uptake result is “Active” in the series with Duodenum [7]; “Not Active” in series [8]; “Active” in [9]; “Active” in the series with Liver [10]; “Active” in the series with Stomach [11]; “Active” with Stomach [12]. Moreover, the Drug uptake entry in [13] is on record as “Not Active”; in the series on Kidney [14], “Not Active”; with Heart [15], “Active”; in series [16] it was “Active”; with Liver [17], “Active”; in the series on Duodenum [19], “Active”. Also, the Drug uptake result with Kidney [20] is “Not Active”. In addition, in the series on Heart [18], the Ratio is 0.18.

As for `CCN(c1ccc(OCC(C)C[18F])c(C(C)C)c1)c1ccc(C(=O)O)cn1` (stereo unspecified), the Drug uptake entry in the series on Duodenum [7] is listed as “Active”; in [8], “Not Active”; in [9], “Active”; in the series with Liver [10], “Active”; in the series with Stomach [11], “Active”; in the series with Stomach [12] it was “Active”. Moreover, the Drug uptake result in series [13] is listed as “Not Active”; with Kidney [14], “Not Active”; in the series on Heart [15] it was “Active”; in [16], “Active”; in the series with Liver [17] it was “Active”; in the series with Duodenum [19] it was “Active”. Also, the Drug uptake result in the series on Kidney [20] is “Not Active”. Moreover, in the series on Heart [18], the Ratio is 0.43.

For `CCN(c1ccc(C(C)C)c(OCC(C)C)c1)c1ccc([11C](=O)O)cn1`, in the series with Heart [21], the Drug uptake result is listed as “Active”.

For the compound `CCN(c1ccc(OCC(C)C)c(C(C)C)c1)c1ccc([11C](=O)O)cn1`, the Drug uptake result in the series with Heart [21] was “Active”.

Consider `C=C(c1ccc(C(=O)O)cc1)c1cc2c(cc1C)C(C)(C)CCC2(C)C` [BEXAROTENE], for which the concentration at 1 h in series [3] is 4150 ng/mL.

For orientation: AUC means the area under the concentration-time curve, a measure of exposure. A low value points to less exposure. As a reminder, the Kp is the ratio of the level in a tissue or fluid to that in plasma or blood. By EC50 is commonly meant the concentration at which the effect is half-maximal. A low value points to higher potency in that assay.
